From ChEMBL document CHEMBL1157227, “Cytotoxic pregnane steroids from the formosan soft coral Stereonephthya crystalliana” (J Nat Prod, 2006)
≈ marks a conversion by molar mass, not a printed value.

Legend:
P388 = assay: Cytotoxicity against mouse P388 cells; type: functional, cell-based
Procedure, shortened: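 P-388 mouse lymphocytic leukemia cells provided by an academic lab; in vitro cytotoxicity by a previously described procedure; result given as ED50 in µg/mL, with ED50 ≤ 4.0 µg/mL taken as significant for pure compounds.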

HT-29 = assay: Cytotoxicity against human HT29 cells; type: functional; settings: read-out: ED50 (the source's name)
Procedure, shortened: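 HT-29 human colon adenocarcinoma cells from ATCC; in vitro cytotoxicity by a previously described procedure; result given as ED50 in µg/mL, with ED50 ≤ 4.0 µg/mL taken as significant for pure compounds.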

SMILES	IC50 (P388) [µg/mL]	EC50 (HT-29) [µg/mL]
C=CC1CCC2C3CCC4CC(OC5OC(C)C(O)C(OC(C)=O)C5O)CCC4(C)C3CCC12C (stereo not drawn)	13.3 (≈ 27.1 µM)	6.2 (≈ 12.6 µM)
C=C[C@H]1CC[C@H]2[C@@H]3CC[C@H]4C[C@@H](O)CC[C@]4(CO)[C@H]3CC[C@]12C [STEREONSTEROID A]	3.5 (≈ 11 µM)	7.5 (≈ 23.5 µM)
C=C[C@H]1CC[C@H]2[C@@H]3CC[C@H]4C[C@@H](OC(C)=O)CC[C@]4(C=O)[C@H]3CC[C@]12C [STEREONSTEROID B]	1.6 (≈ 4.46 µM)	1.7 (≈ 4.74 µM)
C=C[C@H]1CC[C@H]2[C@@H]3CC[C@H]4C[C@@H](O[C@@H]5O[C@@H](C)[C@@H](OC(C)=O)[C@@H](O)[C@@H]5O)CC[C@]4(CO)[C@H]3CC[C@]12C [STEREONSTEROID C]	3.1 (≈ 6.12 µM)	2.7 (≈ 5.33 µM)
C=C[C@H]1CC[C@H]2[C@@H]3CC[C@H]4C[C@@H](O[C@@H]5O[C@@H](C)[C@@H](OC(C)=O)[C@@H](O)[C@@H]5O)CC[C@]4(COC(C)=O)[C@H]3CC[C@]12C [STEREONSTEROID D]	4.9 (≈ 8.93 µM)	5.2 (≈ 9.48 µM)
C=C[C@H]1CC[C@H]2[C@@H]3CC[C@H]4C[C@@H](O[C@@H]5O[C@@H](C)[C@@H](OC(C)=O)[C@@H](O)[C@@H]5O)CC[C@]4(C=O)[C@H]3CC[C@]12C [STEREONSTEROID E]	3.8 (≈ 7.53 µM)	9.3 (≈ 18.4 µM)
C=C[C@H]1CC[C@H]2[C@@H]3CC[C@H]4C[C@@H](O[C@@H]5O[C@@H](C)[C@@H](OC(C)=O)[C@@H](O)[C@@H]5O)CC[C@]4(C)[C@H]3CC[C@]12C [STEREONSTEROID F]	9.4 (≈ 19.2 µM)	10.8 (≈ 22 µM)
C=C[C@H]1CC[C@H]2[C@@H]3CC=C4C[C@@H](O[C@@H]5O[C@@H](C)[C@@H](O)[C@@H](OC(C)=O)[C@@H]5O)CC[C@]4(C)[C@H]3CC[C@]12C [STEREONSTEROID H]	5.4 (≈ 11.1 µM)	5.3 (≈ 10.8 µM)
C=C[C@H]1CC[C@H]2[C@@H]3CC[C@H]4C[C@@H](O[C@@H]5OC[C@@H](O)[C@H](O)[C@H]5O)CC[C@]4(C)[C@H]3CC[C@]12C [STEREONSTEROID I]	5.9 (≈ 13.6 µM)	7.7 (≈ 17.7 µM)
